The source made the active and inactive calls. The rule behind the calls is not given here.
Key:
[1] = test system: Human immunodeficiency virus 1; assay: Antiviral activity against HIV1 NL4-3 infected human MT2 cells assessed as viral infection at 10 uM administered 30 mins before viral challenge by luciferase reporter gene activation assay relative to control; assay type: functional
Procedure, shortened: (§1)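 MT-2 cells at 10^6/mL in RPMI 1640 with 10% heat-inactivated FBS, 37 °C, 5% CO2. Cells were pretreated 30 min, then infected with VSV-pseudotyped pNL4-3.Luc.R−E− virus made in 293T cells (200 ng p24). After 20 h: PBS wash, lysis in Tris-phosphate pH 7.8 buffer, luciferase read. Value is % of untreated infected cells (100%), ±S.D.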

[2] = test system: Human immunodeficiency virus 1; assay: Antiviral activity against HIV1 NL4-3 infected human MT2 cells assessed as viral infection at 25 uM administered 30 mins before viral challenge by luciferase reporter gene activation assay relative to control; assay type: functional; procedure, shortened: as §1
MT2 [3] = assay: Induction of apoptosis in HIV1 NL4-3 infected human MT2 cells administered 30 mins before viral challenge measured after 24 hrs by propidium iodide staining and flow cytometry; assay type: functional, cell-based
Procedure, shortened: (§2)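 MT-2 cells at 10^6/mL were pretreated 30 min, then infected 24 h with VSV-pseudotyped HIV-1 luciferase virus. Phase percentages were taken; apoptosis was scored as the sub-G0/G1 (hypodiploid) fraction.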

MT2 [4] = assay: Induction of apoptosis in HIV1 NL4-3 infected human MT2 cells at 25 uM administered 30 mins before viral challenge measured after 24 hrs by propidium iodide staining and flow cytometry; assay type: functional; procedure, shortened: as §2
MT2 [5] = assay: Induction of apoptosis in HIV1 NL4-3 infected human MT2 cells at 10 uM administered 30 mins before viral challenge measured after 24 hrs by propidium iodide staining and flow cytometry; assay type: functional; procedure, shortened: as §2
MT2 [6] = assay: Cell cycle arrest in HIV1 NL4-3 infected human MT2 cells assessed as accumulation at G2/M phase at 10 uM administered 30 mins before viral challenge measured after 24 hrs by propidium iodide staining and flow cytometry; assay type: functional; procedure, shortened: as §2
MT2 [7] = assay: Cell cycle arrest in HIV1 NL4-3 infected human MT2 cells assessed as accumulation at G0/G1 phase at 10 uM administered 30 mins before viral challenge measured after 24 hrs by propidium iodide staining and flow cytometry; assay type: functional; procedure, shortened: as §2
MT2 [8] = assay: Cell cycle arrest in HIV1 NL4-3 infected human MT2 cells assessed as accumulation at G2/M phase at 25 uM administered 30 mins before viral challenge measured after 24 hrs by propidium iodide staining and flow cytometry; assay type: functional; procedure, shortened: as §2
MT2 [9] = assay: Cell cycle arrest in HIV1 NL4-3 infected human MT2 cells assessed as accumulation at S phase at 10 uM administered 30 mins before viral challenge measured after 24 hrs by propidium iodide staining and flow cytometry; assay type: functional; procedure, shortened: as §2
MT2 [10] = assay: Cell cycle arrest in HIV1 NL4-3 infected human MT2 cells assessed as accumulation at S phase at 25 uM administered 30 mins before viral challenge measured after 24 hrs by propidium iodide staining and flow cytometry; assay type: functional; procedure, shortened: as §2
MT2 [11] = assay: Cell cycle arrest in HIV1 NL4-3 infected human MT2 cells assessed as accumulation at G0/G1 phase at 25 uM administered 30 mins before viral challenge measured after 24 hrs by propidium iodide staining and flow cytometry; assay type: functional; procedure, shortened: as §2

Structure (SMILES): C[C@H](NC(=O)CCCCCNC(=O)[C@]12CCC(C)(C)C[C@H]1C1=CC[C@@H]3[C@@]4(C)C[C@@H](O)[C@H](O)C(C)(C)[C@@H]4CC[C@@]3(C)[C@]1(C)CC2)C(=O)NCC(=O)O
- Activity [1]: 170.2%
- Activity [2]: 89.6%

Structure (SMILES): CC1(C)CC[C@]2(C(=O)NCCCCCCCCCCC(=O)NCC(=O)O)CC[C@]3(C)C(=CC[C@@H]4[C@@]5(C)C[C@@H](O)[C@H](O)C(C)(C)[C@@H]5CC[C@]43C)[C@@H]2C1
- Activity [1]: 85.6%
- Activity [2]: 49.8%

Structure (SMILES): C[C@H](NC(=O)CCCCCNC(=O)[C@]12CCC(C)(C)C[C@H]1C1=CC[C@@H]3[C@@]4(C)C[C@@H](O)[C@H](O)C(C)(C)[C@@H]4CC[C@@]3(C)[C@]1(C)CC2)C(=O)O
- Activity [1]: 107%
- Activity [2]: 70.2%

Structure (SMILES): COC(=O)CCCCCCCCCCNC(=O)[C@]12CCC(C)(C)C[C@H]1C1=CC[C@@H]3[C@@]4(C)C[C@@H](O)[C@H](O)C(C)(C)[C@@H]4CC[C@@]3(C)[C@]1(C)CC2
- Activity [1]: 66.9%
- Activity [2]: 35.6%

Structure (SMILES): C[C@H](NC(=O)[C@]12CCC(C)(C)C[C@H]1C1=CC[C@@H]3[C@@]4(C)C[C@@H](O)[C@H](O)C(C)(C)[C@@H]4CC[C@@]3(C)[C@]1(C)CC2)C(=O)NCC(=O)O
- Activity [1]: 134.5%
- Activity [2]: 184.8%

Structure (SMILES): COC(=O)CCCNC(=O)[C@]12CCC(C)(C)C[C@H]1C1=CC[C@@H]3[C@@]4(C)C[C@@H](O)[C@H](O)C(C)(C)[C@@H]4CC[C@@]3(C)[C@]1(C)CC2
- Activity (MT2 [3]): Active
- Activity [1]: 32.5%
- Activity [2]: 12%

Structure (SMILES): CC1(C)CC[C@]2(C(=O)NCCCCCCCCCCC(=O)O)CC[C@]3(C)C(=CC[C@@H]4[C@@]5(C)C[C@@H](O)[C@H](O)C(C)(C)[C@@H]5CC[C@]43C)[C@@H]2C1
- Activity (MT2 [4]): 5.2%
- Activity (MT2 [5]): 3.5%
- Activity (MT2 [6]): 15.1%
- Activity (MT2 [7]): 62.6%
- Activity (MT2 [8]): 18.9%
- Activity (MT2 [9]): 18.8%
- Activity [1]: 56.7%
- Activity (MT2 [10]): 22.2%
- Activity (MT2 [11]): 53.7%
- Activity [2]: 21.5%

Structure (SMILES): CC1(C)CC[C@]2(C(=O)NCCCC(=O)NCC(=O)O)CC[C@]3(C)C(=CC[C@@H]4[C@@]5(C)C[C@@H](O)[C@H](O)C(C)(C)[C@@H]5CC[C@]43C)[C@@H]2C1
- Activity [1]: 112.3%
- Activity [2]: 143.3%

Structure (SMILES): COC(=O)[C@H](C)NC(=O)[C@]12CCC(C)(C)C[C@H]1C1=CC[C@@H]3[C@@]4(C)C[C@@H](O)[C@H](O)C(C)(C)[C@@H]4CC[C@@]3(C)[C@]1(C)CC2
- Activity [1]: 63.6%
- Activity [2]: 8.9%

Structure (SMILES): C[C@H](NC(=O)CCCNC(=O)[C@]12CCC(C)(C)C[C@H]1C1=CC[C@@H]3[C@@]4(C)C[C@@H](O)[C@H](O)C(C)(C)[C@@H]4CC[C@@]3(C)[C@]1(C)CC2)C(=O)O
- Activity [1]: 83.7%
- Activity [2]: 50.1%

Structure (SMILES): C[C@H](NC(=O)CCCCCCCCCCNC(=O)[C@]12CCC(C)(C)C[C@H]1C1=CC[C@@H]3[C@@]4(C)C[C@@H](O)[C@H](O)C(C)(C)[C@@H]4CC[C@@]3(C)[C@]1(C)CC2)C(=O)O
- Activity [1]: 71.7%
- Activity [2]: 27.6%

Structure (SMILES): CC1(C)CC[C@]2(C(=O)NCCCCCC(=O)NCC(=O)O)CC[C@]3(C)C(=CC[C@@H]4[C@@]5(C)C[C@@H](O)[C@H](O)C(C)(C)[C@@H]5CC[C@]43C)[C@@H]2C1
- Activity [1]: 125.7%
- Activity [2]: 122.1%

Structure (SMILES): C[C@H](NC(=O)[C@]12CCC(C)(C)C[C@H]1C1=CC[C@@H]3[C@@]4(C)C[C@@H](O)[C@H](O)C(C)(C)[C@@H]4CC[C@@]3(C)[C@]1(C)CC2)C(=O)O
- Activity [1]: 124.2%
- Activity [2]: 60.9%

Structure (SMILES): COC(=O)[C@@H](NC(=O)[C@]12CCC(C)(C)C[C@H]1C1=CC[C@@H]3[C@@]4(C)C[C@@H](O)[C@H](O)C(C)(C)[C@@H]4CC[C@@]3(C)[C@]1(C)CC2)C(C)C
- Activity [1]: 72%
- Activity [2]: 11.1%

Structure (SMILES): COC(=O)CNC(=O)[C@]12CCC(C)(C)C[C@H]1C1=CC[C@@H]3[C@@]4(C)C[C@@H](O)[C@H](O)C(C)(C)[C@@H]4CC[C@@]3(C)[C@]1(C)CC2
- Activity [1]: 75.5%
- Activity [2]: 56.3%

Structure (SMILES): CC(C)[C@H](NC(=O)CCCCCNC(=O)[C@]12CCC(C)(C)C[C@H]1C1=CC[C@@H]3[C@@]4(C)C[C@@H](O)[C@H](O)C(C)(C)[C@@H]4CC[C@@]3(C)[C@]1(C)CC2)C(=O)O
- Activity [1]: 83.8%
- Activity [2]: 96.5%

Structure (SMILES): CC1(C)CC[C@]2(C(=O)O)CC[C@]3(C)C(=CC[C@@H]4[C@@]5(C)C[C@@H](O)[C@H](O)C(C)(C)[C@@H]5CC[C@]43C)[C@@H]2C1 [MASLINIC ACID]
- Activity (MT2 [4]): 51.8%
- Activity (MT2 [5]): 13.5%
- Activity (MT2 [6]): 18.4%
- Activity (MT2 [7]): 47.9%
- Activity (MT2 [8]): 7.5%
- Activity (MT2 [9]): 20.6%
- Activity [1]: 56.3%
- Activity (MT2 [10]): 17.7%
- Activity (MT2 [11]): 23.1%
- Activity [2]: 6.7%

Structure (SMILES): CC(C)[C@H](NC(=O)CCCCCCCCCCNC(=O)[C@]12CCC(C)(C)C[C@H]1C1=CC[C@@H]3[C@@]4(C)C[C@@H](O)[C@H](O)C(C)(C)[C@@H]4CC[C@@]3(C)[C@]1(C)CC2)C(=O)O
- Activity (MT2 [4]): 4.6%
- Activity (MT2 [5]): 2.1%
- Activity (MT2 [6]): 21.6%
- Activity (MT2 [7]): 54.6%
- Activity (MT2 [8]): 15.5%
- Activity (MT2 [9]): 21.4%
- Activity [1]: 44.9%
- Activity (MT2 [10]): 20.5%
- Activity (MT2 [11]): 59.2%
- Activity [2]: 21.2%

Structure (SMILES): CC1(C)CC[C@]2(C(=O)NCC(=O)O)CC[C@]3(C)C(=CC[C@@H]4[C@@]5(C)C[C@@H](O)[C@H](O)C(C)(C)[C@@H]5CC[C@]43C)[C@@H]2C1
- Activity [1]: 162.1%
- Activity [2]: 130.7%

Structure (SMILES): CC(C)[C@H](NC(=O)[C@]12CCC(C)(C)C[C@H]1C1=CC[C@@H]3[C@@]4(C)C[C@@H](O)[C@H](O)C(C)(C)[C@@H]4CC[C@@]3(C)[C@]1(C)CC2)C(=O)O
- Activity [1]: 102.8%
- Activity [2]: 121.2%

Structure (SMILES): CC1(C)CC[C@]2(C(=O)NCCCCCC(=O)O)CC[C@]3(C)C(=CC[C@@H]4[C@@]5(C)C[C@@H](O)[C@H](O)C(C)(C)[C@@H]5CC[C@]43C)[C@@H]2C1
- Activity [1]: 146.4%
- Activity [2]: 79.3%

Structure (SMILES): CC(C)[C@H](NC(=O)CCCNC(=O)[C@]12CCC(C)(C)C[C@H]1C1=CC[C@@H]3[C@@]4(C)C[C@@H](O)[C@H](O)C(C)(C)[C@@H]4CC[C@@]3(C)[C@]1(C)CC2)C(=O)O
- Activity [1]: 66.2%
- Activity [2]: 130.2%

Structure (SMILES): COC(=O)CCCCCNC(=O)[C@]12CCC(C)(C)C[C@H]1C1=CC[C@@H]3[C@@]4(C)C[C@@H](O)[C@H](O)C(C)(C)[C@@H]4CC[C@@]3(C)[C@]1(C)CC2
- Activity [1]: 69.6%
- Activity [2]: 36.8%

Structure (SMILES): CC1(C)CC[C@]2(C(=O)NCCCC(=O)O)CC[C@]3(C)C(=CC[C@@H]4[C@@]5(C)C[C@@H](O)[C@H](O)C(C)(C)[C@@H]5CC[C@]43C)[C@@H]2C1
- Activity [1]: 126.4%
- Activity [2]: 93.8%

Reference: ChEMBL document CHEMBL1143374, “Solution- and solid-phase synthesis and anti-HIV activity of maslinic acid derivatives containing amino acids and peptides” (2009)
